Reference: ChEMBL document CHEMBL3576798, “Depsipeptide companeramides from a Panamanian marine cyanobacterium associated with the coibamide producer” (J Nat Prod, 2015)
pIC50: −log10 of the molar value. Activity calls are given as the source filed them. No cut-off for these calls is given here.

Assays:
Plasmodium falciparum [1] = assay: Antiplasmodial activity against chloroquine-sensitive Plasmodium falciparum D6 in human erythrocyte after 72 hrs by SYBR Green I assay; format: functional, organism-based; settings: D6, 72 h
In short: (§1)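 Asynchronous parasites grown in human erythrocytes at 2% hematocrit in RPMI 1640 with 0.5% Albumax, 45 μg/L hypoxanthine, 50 μg/L gentamicin. Samples (10 mM stock in sterile water) serially diluted in medium, quadruplicate wells at 0.2% parasitemia, 2% hematocrit; 72 h at 37 °C. Lysis buffer with SYBR Green I added, 1 h rt dark, fluorescence ex 497/em 520 nm; IC50 by nonlinear regression of logistic dose–response curves.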

Plasmodium falciparum [2] = assay: Antiplasmodial activity against chloroquine-resistant Plasmodium falciparum Dd2 in human erythrocyte after 72 hrs by SYBR Green I assay; format: functional, organism-based; settings: Dd2, 72 h; in short: as §1
Plasmodium falciparum [3] = assay: Antiplasmodial activity against chloroquine-resistant Plasmodium falciparum 7G8 in human erythrocyte after 72 hrs by SYBR Green I assay; format: functional, organism-based; settings: 7G8, 72 h; in short: as §1
NCI-H460 = assay: Cytotoxicity against human NCI-H460 cells at 1 uM after 24 hrs by MTT assay; format: functional, cell-based
In short: (§2)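 MTT viability assay; cells seeded at 3000 per well the day before treatment, kept under standard growth conditions. Compounds dissolved in 100% DMSO (stored −20 °C), final DMSO at most 0.1%. Viability relative to vehicle-treated cells set as 100%; coibamide A (30 nM) as control cancer cell toxin.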

MDA-MB-231 = assay: Cytotoxicity against human MDA-MB-231 cells at 1 uM after 24 hrs by MTT assay; format: functional, cell-based; in short: as §2
SK-OV-3 = assay: Cytotoxicity against human SKOV3 cells at 1 uM after 24 hrs by MTT assay; format: functional, cell-based; in short: as §2
SF-295 = assay: Cytotoxicity against human SF295 cells at 1 uM after 24 hrs by MTT assay; format: functional, cell-based; in short: as §2

| SMILES | pIC50 (Plasmodium falciparum [1]) | pIC50 (Plasmodium falciparum [2]) | pIC50 (Plasmodium falciparum [3]) | Activity (NCI-H460) | Activity (MDA-MB-231) | Activity (SK-OV-3) | Activity (SF-295) |
| --- | --- | --- | --- | --- | --- | --- | --- |
| C#CCCC[C@H]1NC(=O)[C@H](C(C)C)N(C)C(=O)[C@H](C(C)C)NC(=O)[C@@H](C)N(C)C(=O)[C@@H]2CCCN2C(=O)[C@H]([C@H](C)CC)NC(=O)[C@H](C(C)C)N(C)C(=O)[C@H](C(C)C)NC(=O)[C@H](C)N(C)C(=O)[C@H](C(C)C)OC(=O)[C@H]1C | 6.66 | 6.64 | 6.15 | – | – | – | – |
| C#CCCC[C@H]1NC(=O)[C@H](C(C)C)N(C)C(=O)[C@H](C)NC(=O)[C@H](CC(C)C)N(C)C(=O)[C@@H]2CCCN2C(=O)[C@H]([C@H](C)CC)NC(=O)[C@H](C(C)C)N(C)C(=O)[C@H]([C@H](C)CC)NC(=O)[C@@H](C)N(C)C(=O)[C@H](C(C)C)OC(=O)[C@H]1C | 6.24 | 6.00 | 5.96 | inactive | inactive | inactive | inactive |
